Results: ChEMBL document CHEMBL3227926, “2-Mercaptoacetamidines as gastric antisecretory agents” (J Med Chem, 1979)

Tests used:
Canis familiaris [1] = assay: Toxicity in beagle dog assessed as emesis administered directly into stomach via gastric cannula; type: organism-based, Canis lupus familiaris; details: in vivo, other
Canis familiaris [2] = assay: Toxicity in beagle dog assessed as tachycardia administered directly into stomach via gastric cannula; type: organism-based, Canis lupus familiaris; details: in vivo, other
Canis familiaris [3] = assay: Inhibition of gastrin tetrapeptide-induced gastric secretion in beagle dog at 16 mg/kg administered directly into stomach via gastric cannula measured after 2 hrs of stimulation; type: functional; details: Canis lupus familiaris
How it was run: (§1)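 Conscious female beagles (5-9 kg) with chronic gastric fistula. Dose in 50 mL 1% methylcellulose was put into the stomach via the cannula 1 h before gastrin tetrapeptide 64 µg/kg sc (from 640 µg/mL in 30% Me2SO); controls got vehicle. Juice was collected for 2 h. Volume was measured, titratable acid obtained by titration to pH 7 with 0.01 N NaOH, and total acid taken as volume × concentration.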

Canis familiaris [4] = assay: Toxicity in beagle dog assessed as gastric bleeding administered directly into stomach via gastric cannula; type: organism-based, Canis lupus familiaris; details: in vivo, other
Canis familiaris [5] = assay: Inhibition of gastrin tetrapeptide-induced gastric secretion in beagle dog at 8 mg/kg administered directly into stomach via gastric cannula measured after 2 hrs of stimulation; type: functional; details: Canis lupus familiaris; how it was run: as §1
Canis familiaris [6] = assay: Inhibition of gastrin tetrapeptide-induced gastric secretion in beagle dog at 4 mg/kg administered directly into stomach via gastric cannula measured after 2 hrs of stimulation; type: functional; details: Canis lupus familiaris; how it was run: as §1

Row | SMILES | Activity (Canis familiaris [1]) | Activity (Canis familiaris [2]) | inhibition in vivo at 16 mg/kg (Canis familiaris [3]) [%] | Activity (Canis familiaris [4]) | inhibition in vivo at 8 mg/kg (Canis familiaris [5]) [%] | inhibition in vivo at 4 mg/kg (Canis familiaris [6]) [%]
1 | Cl.N=C(CS)NC1Cc2ccccc2C1 | Toxic | Toxic | 100 | Toxic |  | 
2 | Cl.N=C(CS)NC[C@@H]1C[C@H]2CC[C@H]1C2 (relative stereo; 15) | Toxic | Toxic |  | Toxic |  | 
3 | Cl.N=C(CS)NC1CCCCC1 | Toxic | Toxic |  | Toxic | 79 | 37
4 | Cl.N=C(CS)N1CCOCC1 | Toxic | Toxic | 23 | Toxic | 2 | 
5 | Cl.N=C(CO)NCc1ccccc1 | Toxic | Toxic | 0 | Toxic |  | 
6 | Cl.N=C(CS)NCC1CCCCC1 | Toxic | Toxic |  | Toxic | 86 | 
7 | Cl.N=C(CS)NCC12CCC(C(=O)O)(CC1)CC2 | Toxic | Toxic |  | Toxic | 0 | 
8 | Cl.N=C(CS)NC12CC3CC(CC(C3)C1)C2 | Toxic | Toxic | 86 | Toxic | 61 | 
9 | Cl.N=C(CS)NCC12CCC(CC1)C2 | Toxic | Toxic |  | Toxic | 91 | 0
10 | O=C(CS)NC12CC3CC(CC(C3)C1)C2 | Toxic | Toxic | 58 | Toxic |  | 
11 | Cl.N=C(CCSSCCC(=N)NCc1ccccc1)NCc1ccccc1 | Toxic | Toxic | 42 | Toxic |  | 
12 | Cl.N=C(CS)NC1CCc2ccccc21 (stereo not drawn) | Toxic | Toxic | 85 | Toxic | 20 | 
13 | Cl.N=C(CS)NC1C2CC3CC(C2)CC1C3 (stereo not drawn) | Toxic | Toxic | 85 | Toxic |  | 
14 | Cl.N=C(CS)NCC12CCCC(CC1)C2 (stereo not drawn) | Toxic | Toxic |  | Toxic | 95 | 0
15 | Cl.N=C(N)CS | Toxic | Toxic |  | Toxic | 89 | 
16 | Cl.N=C(CS)NC(c1ccccc1)c1ccccc1 | Toxic | Toxic | 82 | Toxic |  | 
17 | Cl.N=C(CS)NCC1C2CC3CC(C2)CC1C3 (stereo not drawn) | Toxic | Toxic |  | Toxic | 67 | 
18 | O=C(CS)NCc1ccccc1 | Toxic | Toxic |  | Toxic | 0 | 
19 | CC(C)(C)CNC(=N)CS.Cl | Toxic | Toxic |  | Toxic | 95 | 25
20 | Cl.N=C(CS)NCC12CCC(CC1)CC2 | Toxic | Toxic |  | Toxic | 87 | 48
21 | Cl.N=C(CS)NC(c1ccccc1)c1ccc(Cl)cc1 (stereo not drawn) | Toxic | Toxic | 87 | Toxic |  | 
22 | Cl.N=C(CS)NC/C=C/c1ccccc1 | Toxic | Toxic |  | Toxic | 53 | 
23 | Cl.N=C(CS)Nc1cccc2c1CCCC2 | Toxic | Toxic | 14 | Toxic |  | 
24 | CC(C)(C)CNC(=N)CO.Cl | Toxic | Toxic | 61 | Toxic | 22 | 
25 | Cl.N=C(CS)NCC(c1ccccc1)c1ccccc1 | Toxic | Toxic | 60 | Toxic | 0 | 
26 | CN(C)C(=N)CS.Cl | Toxic | Toxic |  | Toxic | 62 | 0
27 | Cl.N=C(CS)N1CC2CCC(CC2)C1 | Toxic | Toxic | 92 | Toxic |  | 
